B1: tRNA (parent)
chain: CUCUCGGUAGCCAAGUUGGUUUAAGGCGCAAGACUUUAAUUUAUCACUACGAAAUCUUGAGAUCGGGCGUUCGACUCGCCCCCGGGAGAUUUUUUCCUCGAGCAA

This sample holds only a part of the variants without activity. Some results are limits rather than exact numbers.

The variants in the series derive from B1. Description: nonsense suppression (GFP-seq) (ratio to wild type); higher = more function; SUP4oc tRNA, yeast GFP reporter sort-seq. The method, boiled down:
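Nonsense suppression (GFPSEQ) is the median GFP/RFP ratio of each sorting bin, weighted by the variant's estimated share of cells in that bin and expressed relative to the unmutated parent tRNA. Yeast strains carried genome-integrated variants of an ochre-suppressor tRNA from a library with ~3% random mutations, plus a galactose-driven GFP ochre reporter and RFP, and were grown in raffinose/galactose medium containing 80 mg/L adenine. Cells were sorted into GFP/RFP bins, each bin was Illumina-sequenced (phred ≥30), and variants were kept only with ≥100 reads and ≥30 cells.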
On to CUCUCGGUAGCCAAGUUGGUUUACGGCGCAAGACUUUAAUUUAUCACUACGAAAUCUUGAGAUCGGCCGUUCGACUCGCCCCCUGGAGAUUUUUUCCUCGAGCAA, for which the nonsense suppression was at most 0.026.

On to CUCUCGGUAGCCAAGUUGGUUUACGUCGCAAGACUUUAAUUUAUCACUACGAAAUCUUGAGAUCGGGCGUUCGACUCGCCCCCGGGAGAUUUUUUCCUCGAGCAA, for which the nonsense suppression turned out to be 0.038. For CUCUCGGUAGCCAAGUUGGUUUAGGGCGCAAGACUUUAAUUUAUCACUACGAAAUCUUGAGAUCGGGCGUUCGACUCGCCCCCGGGAGAUUUUUUCCUCGAGCAA the value was 0.188; for CUCUCGGUAGCCAAGUUGGUUUACGGCGCAAGACUUUAAUUUAUCACUACGAAAUCUUGAGAUGGGGCGUUCGACUCGCCCCCGGGAGAUUUUUUCCUCGAGCAA, at most 0.026. For CUCUCGGUAGCCAAGUUGGUUUACGGCACAAGACUUUAAUUUAUCACUACGAAAUCUUGAGAUCGGGCGUUCGACUCGCCCCCGGGAGAUUUUUUCCUCGAGCAA the value was 0.952. For CUCUCGGUAGCCAAGUUGGUUUACGGCCCAAGACUUUAAUUUAUCACUACGAAAUCUUGAGAUCGGGCGUUCGACUCGCCCCCGGGAGAUUUUUUCCUCGAGCAA the value was 0.201.

Regarding CUCUCGGUAGCCAAGUUGGUUUACGGCGCAAGACUUUAAUUUAUCACUACGAAAUCUUGAGAUCGGGCGUUUGACUCGCCCCCGGGAGAUUUUUUCCUCGAGCAA, the nonsense suppression came to 0.0288. The same measure for CUCUCGGUAGCCAAGUUGGUUUACGGCGCAAGACUUUAAUUUAUCACUACGAAAUCUUGAGAUCGGGCGUUGGACUCGCCCCCGGGAGAUUUUUUCCUCGAGCAA: 0.0618; for CUCUCGGUAGCCAAGUUGGUUUACGGCGCAAGACUUUAAUUUAUCACUACGAAAUCUUGAGAUCUGGCGUUCGACUCGCCCCCGGGAGAUUUUUUCCUCGAGCAA: 0.0266; for CUCUCGGUAGCCAAGUUGGUUUACGGCGCAAGACUUUAAUUUAUCACUACGAAAUCUUGAGAUCAGGCGUUCGACUCGCCCCCGGGAGAUUUUUUCCUCGAGCAA: 0.0366. The same measure for CUCUCGGUAGCCAAGUUGGUUUAGGGCGCAUGAUUUUAAUUUAUCACUACGAAAUCUUGAGAUCGGGCGUUCGGCUCGCCCCCGGGAGAUUUUUUCCUCGAGCAA: at most 0.026; for CUCUCGGUAGCCAAGUUGGUUUACGGCGCAAGACUUUAAUUUAUCACUACGAAAUCUUGAGAUCGGGCGUUCGACUCACCCCCGGGAGAUUUUUUCCUCGAGCAA: 0.112. Turning to CUCUCGGUAGCCAAGUUGGUUUACGGCGCAAGACUUUAAUUUAUCACUACGAAAUCUUGAGAUCGGGCGUUCGACUCUCCCCCGGGAGAUUUUUUCCUCGAGCAA, the nonsense suppression was 0.0343. The same measure for CUCUCGGUAGCCAAGUUGGUUUAGGGCGCAGGACUUUAAUUUAUCACUACGAAAUCUUGAGAUCGGGCGUUCGACUCGCCCCCGGGAGAUUUUUUCCUCGAGCAA: 0.0322.

On to CUCUCGGUAGCCAAGUUGGUUUACGGCGCAAGACUUUAAUUUAUCACUACGAAAUCAUGAGAUCGGGCGUUCGACUCGCCCCCGGGAGAUUUUUUCCUCGAGCAA, for which the nonsense suppression worked out at 0.0454. For the variant CUCUCGGUAGCCAAGUUGGUUUACGGCGCAAGACUUUAAUUUAUCACUACGAAAUCUUGUGAACGGGCGUUCGACUCGCCCCCGGGAGAUUUUUUCCUCGAGCAA, the nonsense suppression was 0.112. The same measure for CUCUCGGUAGCCAAGUUGGUUUAGGGCGCUAGACUUUAAUUUAUCACUACGAAAUCUUGAGAUCGGGCGGUAGACUCGCCCCCGGGAGAUUUUUUCCUCGAGCAA: at most 0.026; for CUCUCGGUAGCCAAGUUGGUUUACGGCGCAAGACUUUAAUUUAUCACUACGAAAUCUUGAGAUCGGGCGUUCGAGUCGCCCCCGGGAGAUUUUUUCCUCGAGCAA: 1.11. For CUCUCGGUAGCCAAGUUGGUUUACGGCGCAAGACUUUAAUUUAUCACUACGAAAUCUUGAGAUCGGGCGUUCGAUUCGCCCCCGGGAGAUUUUUUCCUCGAGCAA the value was 1.18. Turning to CUCUCGGUAGCCAAGUUGGUUUACUGCGCAAGACUUUAAUUUAUCACUACGAAAUCUUGAGAUCGGGCGUUCGACUCGCCCCCGGGAGAUUUUUUCCUCGAGCAA, the nonsense suppression was at most 0.026. For CUCUCGGUAGCCAAGUUGGUUUACGGCGCAAGACUUUAAUUUAUCACUACGAAAUCUUGAGAUCGGGCGUUCCACUCGCCCCCCGGAGAUUUUUUCCUCGAGCAA the value was at most 0.026. The same measure for CUCUCGGUAGCCAAGUUGGUUUACGGCGCAAGACUUUAAUUUAUCACUACGAAACCUUGAGAUCGGGCGUUCGACUCGCCCCCGGGAGAUUUUUUCCUCGAGCAA: 0.365.

CUCUCGGUAGCCAAGUUGGUUUACGGCGCAAGACUUUAAUUUAUCACUACGAAAUCUUGAGAUCGGGCGUUCGCCUCGCCCCCGGGAGAUUUUUUCCUCGAGCAA: the nonsense suppression came to 0.0915.

For CUCUCGGUAGCCAAGUUGGUUUACGGCGUAAGACUUUAAUUUAUCACUACGAAAUCUUGAGAUCGGGCGUUCGACUCGCCCCCGGGAGAUUUUUUCCUCGAGCAA, the nonsense suppression was 0.751. For CUCUCGGUAGCCAAGUUGGUUUACGGCGCAAGACUUUAAUUUAUCACUACGAAAUCUUGAGAUCGGGCGUUCGACUCGCCCCCGGGAAAUUUUUUCCUCGAGCAA the value was 0.0453; for CUCUCGGUAGCCAAGUUGGUUUACGGCGCAAGACUUUAAUUUAUCACUACGAAAUCUUGAGAUCGGGCGUUUGACUCGCCCCCAGGAGAUUUUUUCCUCGAGCAA, at most 0.026; for CUCUCGGUAGCCAAGUUGGUUUAGGGCGCAAGACUUUAAUUUAUCACUACGAAAUCUUGGGAUCGGGCGUUCGACUCGCCCCCGGGAGAUUUUUUCCUCGAGCAA, 0.0307.
